# Assay outcomes (PubChem BioAssay)
# Calb FLC – C. albicans growth inhibition with fluconazole, primary screen, CaCi-2 strain, Alamar Blue fluorescence; growth inhibition, % (concentration not given with the values); C. albicans CaCi-2 (fluconazole-resistant clinical isolate) + fluconazole, 48 h; AID 1979, 2009; actives 0.57% (n = 300,000);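 active = growth inhibition above about 58% in most replicates, limit read from the data, passing the limit was not always enough; inconclusive = exactly half the replicates above a set limit; inactive = most replicates below a set limit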;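 also: all wells also contain fluconazole at 8 µg/ml as a sub-toxic cotreatment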
# NALP1 yeast inh – NALP1 inflammasome inhibitors in reconstituted yeast, colorimetric, S. cerevisiae, triplicate retest; inhibition, % at 10 µM; S. cerevisiae NALP1/ASC/caspase-1 growth, X-gal OD620, 72 h; AID 2071, 2009; actives 0.61% (n = 280,000); in the data active = inhibition mostly above about 24%, no sharp cut-off; inactive = mostly below about 32%
# UCH37 DUB inh – inhibitors of human UCH37 deubiquitinase, primary screen, biochemical, Ub-AMC cleavage, fluorescence; AID 588478, 2011; actives 0.33% (n = 330,000); Ubiquitin carboxyl-terminal hydrolase isozyme L5 (Homo sapiens), Q9Y5K5; inhibition, % (concentration not given with the values); purified proteasome/UCH37;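 active = mean inhibition over replicate wells above about 20%, limit read from the data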
#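 system = Proteasome-associated human UCH37 deubiquitinase | amount = 0.15 nM proteasome as dispensed | medium = pH 7.4 Tris-HCl (50 mM) with ovalbumin, ATP-MgCl2, DTT | incubation = 30 min preincubation with enzyme, 25 min cleavage at room temperature | detection = AMC fluorescence 355/460 nm | read-out basis = percent inhibition | controls = no-proteasome and no-compound wells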
# ATG4B inh – ATG4B protease inhibitors, primary screen, biochemical, fluorescence, uHTS | AID 504462, 2011 | Cysteine protease ATG4B (Homo sapiens), Q9Y4P1 | actives 0.51% (n = 340,000) | ATG4B cleavage of LC3-PLA2, NBD-HPC fluorescence, 1 h | inhibition, % at 8.33 µM; in the data active = inhibition above about 40%
# Target sequence (Q9Y4P1 whole entry, looked up): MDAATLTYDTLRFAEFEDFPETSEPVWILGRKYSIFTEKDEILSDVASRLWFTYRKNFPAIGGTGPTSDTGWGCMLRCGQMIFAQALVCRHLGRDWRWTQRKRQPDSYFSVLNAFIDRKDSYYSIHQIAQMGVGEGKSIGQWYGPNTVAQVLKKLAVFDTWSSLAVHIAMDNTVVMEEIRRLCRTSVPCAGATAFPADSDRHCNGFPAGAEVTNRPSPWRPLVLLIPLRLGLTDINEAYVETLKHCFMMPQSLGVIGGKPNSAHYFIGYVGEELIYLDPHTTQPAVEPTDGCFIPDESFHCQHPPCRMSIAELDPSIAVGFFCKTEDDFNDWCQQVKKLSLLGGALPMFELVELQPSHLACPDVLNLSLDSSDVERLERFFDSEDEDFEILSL
# NLRP3 yeast inh – NALP3 inflammasome inhibitors in reconstituted yeast, primary screen, luminescence, uHTS; Yeast reconstituted NLRP3/ASC/caspase-1, beta-gal luminescence, 24 h; inhibition, % at 10 µM; actives 0.39% (n = 330,000);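 active = inhibition of 50% or more; inactive = inhibition below 50%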
# ALR H2O2 inh – inhibitors of human ALR sulfhydryl oxidase, primary screen, biochemical, H2O2 detection, HRP-luminol luminescence, single point; FAD-linked sulfhydryl oxidase ALR (Homo sapiens), P55789; purified ALR, DTT oxidation; inhibition, % (concentration not given with the values); actives 3.8% (n = 290,000); AID 485317, 2010;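 active = mean replicate inhibition above about 79%, with every replicate also reaching it, limit read from the data; inconclusive = only one of the two criteria met; inactive = mean below limit and not every replicate reaching it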
# Target sequence (P55789 whole entry, looked up): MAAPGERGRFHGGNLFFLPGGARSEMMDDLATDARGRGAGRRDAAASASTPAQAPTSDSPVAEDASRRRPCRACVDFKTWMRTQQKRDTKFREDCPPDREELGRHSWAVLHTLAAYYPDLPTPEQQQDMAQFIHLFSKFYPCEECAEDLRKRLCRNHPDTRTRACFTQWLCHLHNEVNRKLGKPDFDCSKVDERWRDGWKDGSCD
# A number is an active result; 0 = inactive; ? = inconclusive; - = no result shown. This is a sample that favours compounds with a hit; in the whole collection about 4.8% have one here.
SMILES,Calb FLC,NALP1 yeast inh,UCH37 DUB inh,ATG4B inh,NLRP3 yeast inh,ALR H2O2 inh
Cc1c(C(=O)NNC(=S)Nc2cccc(Cl)c2)nnn1-c1ccccc1,0,0,0,0,0,91
CCOC(=O)c1cc2sc(C)cc2n1CC(=O)N1CCOCC1,0,36.4,0,0,0,0
CC(C)CCNC(=O)c1cn(C)c2ccc(S(=O)(=O)N3CCCC3)cc2c1=O,0,0,0,0,0,0
CCOc1cccc(/C=C/c2cc(C(=O)O)c3ccccc3n2)c1OC,0,0,0,0,0,-
O=[N+]([O-])c1cccc(-c2cc(-c3cc(Br)ccc3O)[nH]n2)c1,84.4,0,0,0,0,0
Cc1cccc(C(=O)Nc2cccc(C(=O)NN=Cc3ccc4c(c3)OCO4)c2)c1,-,-,0,-,-,-
COc1ccc(C(=O)NC(=S)NNC(=O)c2cccnc2)cc1,0,0,0,0,0,98.6
O=C1c2ccc(Oc3ccc([N+](=O)[O-])cc3)cc2C(=O)N1c1ccncc1,0,0,0,0,0,0
CC(CC(=O)Nc1ccc(C)c(Cl)c1)=NNC(=O)Cc1cnc(N)s1,-,-,0,-,-,-
O=C(N/N=C\c1ccc(-c2ccccc2[N+](=O)[O-])o1)C1COc2cc3ccccc3cc2O1 (stereo not given),0,0,-,0,0,0
CCOC(=O)/C(=N\Nc1cccc(C(F)(F)F)c1)N1CCOCC1,114,0,-,0,0,0
CCC1(c2ccc(Cl)cc2)NC(=S)N(c2ccc(C)c(C)c2)N1 (stereo not given),0,0,0,0,0,97
CC(=O)Nc1ccc(SC[C@H](C)CN2CC[C@H](C(C)(C)C)CCC2=O)cc1,-,-,0,0,0,99.2
CCOC(=O)c1c(NC(=S)NCC2CCCO2)sc(C)c1C (stereo not given),85,0,0,0,0,0
C(=NNc1nc(N2CCCCCC2)nc(N2CCCCCC2)n1)c1ccccc1,-,-,0,-,-,-
Cc1cccc(-n2c(C)cc(/C=N/NC(=O)c3ccc(CN4CCOCC4)cc3)c2C)c1,0,0,-,0,0,99
O=C(Nc1ccc(C2=NCCN2)cc1)c1ccc(C(=O)Nc2ccc(C3=NCCN3)cc2)c([N+](=O)[O-])c1,107,35,-,0,0,0
COc1ccc(Cn2c(=O)[nH]c3cc(C(=O)N4CCN(c5ccccc5OC)CC4)ccc3c2=O)cc1,0,0,0,0,0,0
CN(C)C(=O)c1cn(-c2ccccc2)nc1-c1cccs1,105.6,0,0,0,0,0
Cc1ccc(NC(=O)COC(=O)CSC(=S)N2CCOCC2)cc1,0,0,0,0,0,98
O=C(CCCC(=O)Nc1ccc(Br)cc1)NN=Cc1ccccc1,-,-,0,-,-,-
CC1/C(=N/O)CC(c2ccccc2)NC1c1ccccc1 (stereo not given),0,0,-,0,0,0
COc1ccccc1NC(NC(=O)c1cccnc1)C(Cl)(Cl)Cl (stereo not given),0,0,0,0,0,88
CCOc1ccc(C(=O)NN=C(c2ccccc2)c2ccccn2)cc1,-,-,0,-,-,-
COc1cc(/C=C/CN2CCN(CCC(C)C)C(CCO)C2)ccc1O (stereo not given),0,0,0,0,0,94.0
SMILES,Calb FLC,NALP1 yeast inh,UCH37 DUB inh,ATG4B inh,NLRP3 yeast inh,ALR H2O2 inh
O=[N+]([O-])c1ccc(COc2ccccc2C=NO)cc1,-,-,0,-,-,-
COc1ccc(C=NNC(=O)c2ccc3c(c2)OCO3)cc1,-,-,0,-,-,-
COC(=O)c1cccc(NC(=S)NCc2ccco2)c1,0,0,0,0,0,0
Cc1[nH]c(SCC(=O)Nc2cc(C(N)=O)cc(C(N)=O)c2)nc1Cc1ccccc1,-,-,0,0,0,97.1
CCc1ccc(/C=N/NC(=O)Cc2cccn2C)cc1,0,0,-,0,0,96.1
O=C(NNc1nc2cc3c(cc2s1)OCO3)c1ccccc1,0,0,0,0,0,99
Cc1nn(Cc2c(F)c(F)c(F)c(F)c2F)c(C)c1NC(=O)c1ccc(COc2ccccc2Cl)cc1,0,0,-,0,-,-
O=C(c1csc(Nc2ccccc2Cl)n1)N1CCCC1,0,0,0,0,0,84
Cc1cccn2c(=O)nc(SCC(=O)Nc3cccc4ccccc34)nc12,0,-,0,0,0,85.2
O=C(NN=Cc1cc([N+](=O)[O-])cc(Br)c1O)C12CC3CCC(CC(C3)C1)C2,-,-,0,-,-,-
COc1cc(C(=O)NNc2nc3cc4c(cc3s2)OCO4)cc(OC)c1OC,0,0,0,0,0,99
Cc1c(C(=O)O)sc2ncnc(N3CCCCC3C)c12 (stereo not given),0,0,0,0,0,0
O=C(N/N=C/c1ccccc1)c1ccco1,0,0,-,0,0,0
Cc1ccsc1C=NNC(=O)CC(=O)NCC(C)C,-,-,0,-,-,-
COc1ccc(C2c3[nH]c4ccccc4c3C[C@H]3C(=O)N(C)CC(=O)N23)cc1OC (stereo not given in full),0,0,0,0,0,97.8
O=C(c1c(O)cc(O)cc1O)C1c2c(cc(O)c3c2O[C@H](c2ccc(O)cc2)[C@@H](O)C3)OC1c1ccc(O)cc1 (stereo not given in full),-,-,-,0,0,99
CC(=NNc1nc(C)cc(C)n1)c1ccc(Br)cc1,-,-,0,-,-,-
Cc1ccc(OCC(=O)NN=Cc2ccncc2)cc1C,-,-,0,-,-,-
Cc1ccc(C(=O)Nc2nc(-c3ccc([N+](=O)[O-])cc3)cs2)o1,0,0,0,0,0,98
CCc1ccc2c(c1)[C@H]1OCC[C@H]1[C@@H](c1cccs1)N2,0,0,0,0,0,97
Clc1cccc(CSC2=NCCCN2)c1,0,0,0,0,0,0
CCN(CC)CCNC(=O)c1cc2c(-c3ccc(Cl)cc3)nn(C)c2s1,0,0,0,0,0,-
Cc1nc2sc(C(c3ccco3)N3CCN(c4ccc(F)cc4)CC3)c(O)n2n1 (stereo not given),0,0,0,0,0,94
CC(=O)Nc1cccc(NC(=O)CSc2ccc(-c3ccco3)nn2)c1,0,0,0,0,0,?
Fc1ccccc1-n1cc(-c2ccccc2)[nH]c1=S,0,0,-,0,0,93.3
Oc1cccc(/C=N/NC(=S)Nc2cccnc2)c1O,0,0,-,0,-,89.7
c1coc(CNc2ncnc3sc4c(c23)CCCCC4)c1,0,0,0,0,0,0
Cc1ccc(-n2nc(C)c3c(C)c(CCC(=O)O)c(C)nc32)cc1,0,0,0,0,0,0
CC(C)c1nnc(NC(=O)COc2ccc3c(c2)OCO3)s1,0,30,0,0,0,0
CCOC(=O)c1ccc(NC(=O)N2CCCCCC2)cc1,0,43,0,0,0,0
